The list is not random: actives were taken first. Their share in the collection is about 1.8%.
APOBEC3G inh: APOBEC3G DNA deaminase inhibitors, primary screen, biochemical, fluorescence, single-stranded DNA substrate, uHTS; DNA dC->dU-editing enzyme APOBEC-3G (Homo sapiens), Q9HC16; recombinant A3G, ssDNA deamination FAM/TAMRA fluorescence; inhibition, % at 20 µM; 0.28% of 330,000 active; AID 493012, 2011;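 active = inhibition of at least 40% at 20 µM, with no more than 30% in the related APOBEC3A deaminase screen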;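 note: plate controls were DMSO wells with A3G for no effect and wells lacking A3G enzyme for full effect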
PHOSPHO1 inh: PubChem AID 1565. 1.1% of 290,000 active. Phosphoethanolamine/phosphocholine phosphatase (Homo sapiens), Q8TCT1. inhibition, % at 13.3 µM. recombinant PHOSPHO1, absorbance phosphatase assay; in the data active = inhibition above about 60%
Tb MetRS inh: T. brucei MetRS inhibitors, primary screen, biochemical, luminescence | methionyl-tRNA synthetase (Trypanosoma brucei brucei) | purified T. brucei MetRS, ATP depletion, Kinase-Glo luminescence | inhibition, % at 11.9 µM | 0.4% of 360,000 active;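 active = inhibition above a per-plate cutoff of the control wells' mean inhibition plus 3 SD, cut at about 5.5% in these data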;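 note: 0% = DMSO wells median and 100% = median of wells with control inhibitor compound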
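Material: T. brucei methionyl-tRNA synthetase, purified; reagent: substrates ATP, L-methionine and bulk Escherichia coli tRNA; dosing: 11.9 µM single point; timing: 15 min plus 2 h at 25 °C; detection: luminescence of leftover ATP; evaluation: % inhibition; control set: DMSO-only wells as low control; replicates: singlicate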
APOBEC3A inh: APOBEC3A ssDNA deaminase inhibitors, primary screen, selectivity assay for APOBEC3G inhibitor project, biochemical, FAM/TAMRA oligo cleavage fluorescence. DNA dC->dU-editing enzyme APOBEC-3A (Homo sapiens), P31941. recombinant A3A, FAM/TAMRA ssDNA deamination fluorescence. inhibition, % at 20 µM. 0.41% of 330,000 active. AID 493011, 2011;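 active = at least 40% inhibition at 20 µM here, with at most 30% in a related deaminase screen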;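 note: plate controls were A3A with DMSO for no effect and wells lacking A3A enzyme for full effect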
p-CIP stab down: p/CIP-EGFP fusion destabilizers, primary screen, fluorescence, F442A cells | 0.01% of 290,000 active | decrease of EGFP signal, % at 10 µM | 16 h | AID 1984, 2009 | Q05BA5;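 active = EGFP signal decrease of at least 30% at 10 µM or well 3 SD below plate mean, unless failing retest; inactive = the rest, including hits failing retest or dose response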
Target sequence (Q05BA5 1-1403): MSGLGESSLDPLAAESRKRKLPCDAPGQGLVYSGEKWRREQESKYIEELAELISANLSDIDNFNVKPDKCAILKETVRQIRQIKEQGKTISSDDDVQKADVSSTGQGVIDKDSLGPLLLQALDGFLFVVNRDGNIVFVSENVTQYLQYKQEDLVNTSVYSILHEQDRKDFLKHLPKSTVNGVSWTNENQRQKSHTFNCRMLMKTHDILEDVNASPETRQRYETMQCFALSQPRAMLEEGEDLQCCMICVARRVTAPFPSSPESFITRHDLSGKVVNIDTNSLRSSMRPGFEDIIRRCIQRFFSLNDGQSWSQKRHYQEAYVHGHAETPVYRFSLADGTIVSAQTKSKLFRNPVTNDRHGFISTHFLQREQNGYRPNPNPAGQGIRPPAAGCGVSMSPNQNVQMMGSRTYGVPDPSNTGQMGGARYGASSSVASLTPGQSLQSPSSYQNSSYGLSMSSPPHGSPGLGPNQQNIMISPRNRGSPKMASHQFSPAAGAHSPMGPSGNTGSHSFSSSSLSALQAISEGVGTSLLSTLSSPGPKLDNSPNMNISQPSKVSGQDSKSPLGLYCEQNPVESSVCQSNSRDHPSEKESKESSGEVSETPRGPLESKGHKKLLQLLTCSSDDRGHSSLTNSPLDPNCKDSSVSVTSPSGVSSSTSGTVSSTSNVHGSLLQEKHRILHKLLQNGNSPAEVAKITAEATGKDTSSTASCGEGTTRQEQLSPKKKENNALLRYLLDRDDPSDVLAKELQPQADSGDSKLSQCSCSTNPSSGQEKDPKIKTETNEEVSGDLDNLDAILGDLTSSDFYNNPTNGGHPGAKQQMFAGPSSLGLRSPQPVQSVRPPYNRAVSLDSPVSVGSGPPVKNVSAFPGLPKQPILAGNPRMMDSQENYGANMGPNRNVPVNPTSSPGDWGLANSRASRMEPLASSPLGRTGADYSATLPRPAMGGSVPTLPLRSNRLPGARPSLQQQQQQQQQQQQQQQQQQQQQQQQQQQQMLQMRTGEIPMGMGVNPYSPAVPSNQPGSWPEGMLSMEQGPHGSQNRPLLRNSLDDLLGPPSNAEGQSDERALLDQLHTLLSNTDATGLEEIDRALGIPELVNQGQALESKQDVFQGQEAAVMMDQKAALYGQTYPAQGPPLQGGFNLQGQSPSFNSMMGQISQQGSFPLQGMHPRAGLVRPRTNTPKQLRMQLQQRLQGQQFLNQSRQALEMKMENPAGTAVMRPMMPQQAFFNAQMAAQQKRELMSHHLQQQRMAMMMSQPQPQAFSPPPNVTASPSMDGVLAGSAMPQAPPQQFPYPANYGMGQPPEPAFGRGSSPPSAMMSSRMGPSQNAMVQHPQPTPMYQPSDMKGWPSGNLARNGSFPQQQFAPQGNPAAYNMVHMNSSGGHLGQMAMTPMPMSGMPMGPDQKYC
A3G conf: APOBEC3G deaminase inhibitor retest, confirmation, biochemical, fluorescence, single-stranded DNA substrate, single concentration; shares compounds with APOBEC3G inh; recombinant A3G ssDNA deaminase, UDG/FAM-TAMRA fluorescence; inhibition, % at 20 µM; 72% of 890 active;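 active = inhibition reaching a set limit in any replicate at 20 µM, the limit being 80% of the first screen's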
UDG A3G counter: E. coli UDG inhibitors, confirmation, counter-screen for APOBEC3G inhibitor project, biochemical, single concentration, fluorescence, FAM/TAMRA oligo. shares compounds with APOBEC3G inh. UDG counterscreen. inhibition, % at 20 µM. 710 tested, under 10 active. AID 504715, 2011;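 active = compounds giving 40% or more inhibition at 20 µM in any one of the three replicates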;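 note: plate controls were DMSO wells with UDG and oligo for no effect and DMSO wells lacking both for full effect; inhibitors lower the FAM signal released by uracil excision and alkaline cleavage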
Starred values were filed as active, the others as inactive.

For CC1(C)OC(=O)C(=Cc2ccc(-c3ccc(S(N)(=O)=O)cc3)o2)C(=O)O1 the results were APOBEC3G inh 40.4*, PHOSPHO1 inh -26.2, Tb MetRS inh -0.6, APOBEC3A inh 18.0, p-CIP stab down -3.0 and A3G conf 46.8*.
`O=S(=O)(c1ccc(=S)[nH]c1)N1CCOCC1` gave APOBEC3G inh 44.4*, Tb MetRS inh -0.5, APOBEC3A inh -0.9, A3G conf 72.8* and UDG A3G counter -1.8.
Screening C=C(C)C(=O)Nc1cccc(C2=NOC3(C2)C[C@H](C(N)=O)N(C(=O)CC#N)C3)c1 (stereo not given in full) returned APOBEC3G inh 74.2*, PHOSPHO1 inh 30.9, APOBEC3A inh 10.2, p-CIP stab down -16.5 and A3G conf 73.2*.
`CCOc1ccc(CCNS(=O)(=O)c2c(C)nc3sccn3c2=O)cc1OCC` gave Tb MetRS inh -0.5.
For CC(C(Sc1ccccc1N)c1ccccc1)[N+](=O)[O-] (stereo not given) the results were APOBEC3G inh 64.9*, PHOSPHO1 inh 52.9, Tb MetRS inh -0.2, APOBEC3A inh 0.8, p-CIP stab down -2.6, A3G conf 26.2* and UDG A3G counter -1.7.
`CCCN(CC(=O)Nc1ccccc1OC)C(=O)CSc1nc(C)cc(C)n1` gave APOBEC3G inh -4.7, Tb MetRS inh -0.5 and APOBEC3A inh -0.7.
`S=c1[nH]nc(Cc2cccs2)n1-c1ccccc1` gave APOBEC3G inh 56.5*, PHOSPHO1 inh -66.8, Tb MetRS inh -0.8, APOBEC3A inh 1.4, p-CIP stab down 1.5, A3G conf 58.9* and UDG A3G counter -2.9.
O=C1c2c(O)cccc2Cc2cccc(O)c21 was read as APOBEC3G inh 66.9*, Tb MetRS inh -0.4, APOBEC3A inh 10.6, A3G conf 78.1* and UDG A3G counter -4.7.
`CC(=O)c1ccc(NC(=S)N(C)C2CCN(C)CC2)cc1` gave APOBEC3G inh -5.7, PHOSPHO1 inh 9.5, Tb MetRS inh -1.2, APOBEC3A inh -1.8 and p-CIP stab down 0.4.
Cc1cc(S(=O)(=O)N(Cc2ccccn2)Cc2ccco2)ccc1-n1cnnn1 was read as APOBEC3G inh 50.3*, PHOSPHO1 inh 8.6, Tb MetRS inh -0.7, APOBEC3A inh 1.6, p-CIP stab down -3.3 and A3G conf 0.7.
`CSc1nc2n(n1)C(C)C1=C(CCCC1=O)N2` (stereo not given) gave APOBEC3G inh -7.3, PHOSPHO1 inh 47.0, Tb MetRS inh -0.4, APOBEC3A inh -2.3 and p-CIP stab down -4.7.
`CCOc1ccc(NC(=O)CN(C)CC(=O)Nc2cc(Cl)ccc2C#N)cc1OCC` gave APOBEC3G inh 90.6*, PHOSPHO1 inh -11.5, Tb MetRS inh -0.4, APOBEC3A inh 2.7, p-CIP stab down -4.4 and A3G conf 3.7.
Screening Nn1c(-c2cccc(Br)c2)n[nH]c1=S returned APOBEC3G inh 58.5*, PHOSPHO1 inh 95.5*, Tb MetRS inh -0.2, APOBEC3A inh -19.1, p-CIP stab down -2.7, A3G conf 79.8* and UDG A3G counter -4.4.
COc1ccc(NC(=O)CNc2cc(S(=O)(=O)N3CCOCC3)ccc2NCC2CCCO2)cc1 (stereo not given) was read as APOBEC3G inh -6.3, PHOSPHO1 inh 0.3, Tb MetRS inh 1.3, APOBEC3A inh 9.3 and p-CIP stab down 4.4.
For S=c1[nH]nc(-c2cccnc2)n1/N=C/c1ccco1 the results were APOBEC3G inh 35.9, PHOSPHO1 inh -94.5, Tb MetRS inh -0.5, APOBEC3A inh -0.9 and p-CIP stab down -3.8.
CCOC(=O)C1=C(COC(=O)/C=C/c2ccc(OC)cc2)NC(=O)NC1C (stereo not given) was read as APOBEC3G inh -7.2, Tb MetRS inh -0.8 and APOBEC3A inh -1.8.
`C=CCn1c(-c2ccco2)n[nH]c1=S` gave APOBEC3G inh 31.6, PHOSPHO1 inh -100.6, Tb MetRS inh -0.3, APOBEC3A inh -17.8 and p-CIP stab down 4.0.
C=C(C)C(=O)Nc1cccc(C2=NOC3(C2)C[C@@H](C(N)=O)N(C(=O)/C=C/C=C/C)C3)c1 (stereo not given in full) was read as APOBEC3G inh 89.4*, PHOSPHO1 inh 13.3, Tb MetRS inh -0.3, APOBEC3A inh 18.4, p-CIP stab down -12.3, A3G conf 93.4* and UDG A3G counter -2.8.
O=C(Cc1ccccc1)NNC(=S)NC(=O)c1cccnc1 was read as APOBEC3G inh 43.4*, PHOSPHO1 inh 14.7, Tb MetRS inh 3.0, APOBEC3A inh -3.9, p-CIP stab down -16.4, A3G conf 13.8 and UDG A3G counter 1.3.
Screening COc1ccc(Cl)cc1NC(=O)c1ccccc1C returned APOBEC3G inh 40.7*, PHOSPHO1 inh 1.1, Tb MetRS inh -0.1, APOBEC3A inh 0.8, p-CIP stab down -0.2 and A3G conf 2.4.
`CCCCS(=O)(=O)N1CCC(C(=O)Oc2ccc(Cl)cc2)CC1` gave APOBEC3G inh -2.2, Tb MetRS inh -1.0, APOBEC3A inh -4.8 and p-CIP stab down 10.3.
For COc1ccc(S(=O)(=O)N2CCOC2CNC(=O)C(=O)NCc2ccco2)cc1OC (stereo not given) the results were APOBEC3G inh 2.0, PHOSPHO1 inh 12.9, Tb MetRS inh -0.5, APOBEC3A inh 10.1 and p-CIP stab down -6.2.
For CCOCCCn1c(-c2ccc(Cl)cc2)n[nH]c1=S the results were APOBEC3G inh 53.0*, PHOSPHO1 inh 99.2*, Tb MetRS inh -0.3, APOBEC3A inh 0.4, p-CIP stab down 4.7, A3G conf 61.7* and UDG A3G counter -3.5.
COc1cccc(NC(=O)CN(C)CC(=O)Nc2ccc(C)c(S(=O)(=O)N3CCOCC3)c2)c1 was read as Tb MetRS inh 0.2.
For COc1cc(/C=N/n2c(-c3n[nH]c4c3CCC4)n[nH]c2=S)cc(OC)c1O the results were APOBEC3G inh 54.2*, PHOSPHO1 inh -64.2, Tb MetRS inh 0.0, APOBEC3A inh -1.5, p-CIP stab down -10.4, A3G conf 68.4* and UDG A3G counter -2.0.
`O=c1[nH]c(=S)[nH]cc1Oc1ccc(Cl)cc1` gave Tb MetRS inh 0.5.

From PubChem BioAssay
